This is an account of results in article PMC6945494 (Biomaterials, 2019).

Broadly, the EC50 is the concentration that produces a half-maximal response. For orientation: inhibition means how much of the control response was suppressed. As a reminder, the solubility is the dissolved amount per volume that the medium holds. As a reminder, the aqueous solubility is the dissolved amount per volume that the medium holds.

The subject of one series is HIV-1NL4–3-eGFP. Description: microbe, parasite or virus in culture. It is filed as cell-based. To be noted: Human immunodeficiency virus 1, T-cell, 240 h, read-out: EC50 (RT activity).
Series [1] relates to MDM. Kind of series: MTT cell viability assay in MDM. To be noted: for effect on mitochondrial reductase activity (MTT): 10–400 μM. It is filed as cell-based, human. In general terms: Tetrazolium dyes change colour on reduction, which living cells bring about.
Series [2] concerns HIV-1ADA. Kind of series: Long-term antiretroviral efficacy in MDM. It is filed as cell-based. In short, it runs like this: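 Human monocytes from leukapheresis, purified by elutriation and differentiated 7 days in DMEM with 10% heat-inactivated human serum and 1000 U/mL MCSF. MDM were exposed to 100 μM test compound for 8 h, washed, and kept drug-free with half-media changes every other day. On days 1–30 they were challenged with HIV-1ADA at MOI 0.1 for 16 h. RT activity in fluids on day 10; PFA-fixed cells stained for p24.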

A short description of series [3]: Pharmacokinetics and biodistribution after a single IM injection. To be noted: rat. In kind it is in vivo, Sprague Dawley rats.
The subject of series [4] is MDM. Description: Cellular drug uptake and retention in MDM. It is filed as cell-based, human.
Series [5] relates to HIV-1ADA. Description: EC50 by HIV-1 RT activity in MDM. To be noted: read-out: EC50 (HIV-1 RT activity). In kind it is cell-based.
A short description of series [6]: Solubility in water and 1-octanol. It is filed as physicochemical. In short, it runs like this: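 Excess test compound or parent nucleoside was added to water or 1-octanol to give saturated solutions. These were mixed 24 h at room temperature, then centrifuged at 14,000 × g for 10 min to remove undissolved drug. Supernatant concentration was quantified by UPLC-TUV.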

The nature of series [7]: Plasma stability, human plasma. To be noted: 37 °C; for chemical stability in plasma: up to 24 h, 1 μM. In kind it is in vitro ADME. In short, it runs like this: (§1)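 Plasma (100 μL) was spiked with 1 μM test compound at 37 °C. It was stopped at 0, 2, 6 and 24 h with 1 mL methanol and 3 min vortexing. Heat-inactivated plasma under identical conditions separated chemical from enzymatic loss. After centrifugation at 15,000 g for 10 min, supernatant was diluted in 80% methanol with internal standard. Analysed by UPLC-MS/MS.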

Series [8] can be described thus: Prodrug chemical stability at acid, alkaline and neutral pH. In kind it is physicochemical. To be noted: room temperature; for prodrug degraded: after 24 h.
The nature of series [9]: Plasma stability, animal plasma. It is filed as in vitro ADME, rat, mouse. To be noted: rodent, dog, rabbit and monkey plasma, after 24 h at 37 °C. In short, it runs like this: as §1

≈ marks a conversion by molar mass, not a printed value. Read-outs that look alike come from different tables or passages of the source.

As to `Nc1nc(=O)n([C@@H]2CS[C@H](CO)O2)cc1F` [FTC, emtricitabine], the concentration for a half-maximal effect (EC50) with HIV-1NL4–3-eGFP was 25700 pM; in the series with HIV-1ADA [5] (Human immunodeficiency virus 1, 240 h), 500 pM. In addition, the “effect on mitochondrial reductase activity (MTT)” value in the series with MDM [1] is given as “No effects”. In the series with HIV-1ADA [2] (Human immunodeficiency virus 1, 8 h, read-out: protection (viral inhibition)), the inhibition at 100 µM amounted to 40%. The viral inhibition result in the series with HIV-1ADA [2] (MDM, single 8 h treatment 100 μM, challenge at time points later than day one) is on record as “no viral inhibition”. Besides, the concentration at 7 days in [3] (male, Sprague Dawley, whole blood, intramuscular, 45 mg/kg FTC-equivalent) is < 2 ng/mL. In addition, the “drug concentrations in blood and tissues over time (in words)” value in [3] (single IM 45 mg/kg) was “declined to undetectable levels within a day”. The “FTC-TP levels in lymph node and spleen cells” value in series [3] (single IM 45 mg/kg FTC equivalents, day 28 / one month) is on record as “undetectable levels”. Besides, the “drug levels in tissues (in words)” value in series [3] (single IM 45 mg/kg, lymph nodes, spleen, liver) is reported as “rapidly fell below the limit of quantitation”. Further, the “intracellular drug concentration (uptake)” value with MDM [4] (100 μM, over 8 h) is on record as < 0.1 nmoles/10^6 cells. Moreover, the “intracellular drug (retention)” value with MDM [4] (at 8 h) is “undetectable”. Further, in the series on CEM-ss CD4+ T-cells (human), the “concentration not affecting cell viability (LiveDead staining)” value was ≤ 200 µM. For the same compound, the solubility at 24 h in series [6] (1-octanol) is 0.97 ± 0.027 mg/mL (≈ 3.92 mM); in series [6] (water) it was 143 ± 11.2 mg/mL (≈ 578 mM).
With `CCCCCCCCCCCCCCCCCCCCCCOC(=O)[C@H](Cc1ccccc1)NP(=O)(OC[C@@H]1O[C@H](n2cc(F)c(N)nc2=O)CS1)Oc1ccccc1` (stereo partly drawn) [M2FTC], the “effect on mitochondrial reductase activity (MTT)” value with MDM [1] is on record as “No effects”. For the same compound, the “non-cytotoxic concentration (MTT)” value with MDM [1] (24 h treatment) was ≤ 100 µM. The “effect on cell viability (MTT)” value with MDM [1] (above 100 μM) is reported as “slight reduction in cell viability”. The “chemical stability in plasma” value in series [7] (heat inactivated human plasma) and in series [7] (normal human plasma) was “over 90%” in each case. The “plasma stability (in words)” value in [7] (normal and heat inactivated human plasma, over 24 h) is listed as “remained stable”. Also, the prodrug degraded in [8] (acidic pH (0.1 M HCl)) and in [8] (alkaline pH (0.1 M NaOH)) was 10% throughout. For the same compound, in [8] (neutral pH (water)), the “chemical stability at neutral pH” value is reported as “stable over 7 days”. Moreover, the “degradation in plasma (in words)” value in series [9] is reported as “high”. The “concentration not affecting cell viability (LiveDead staining)” value in the series with CEM-ss CD4+ T-cells was ≤ 200 µM. Besides, the EC50 with HIV-1ADA [5] (HIV-1ADA in MDM, MOI 0.1, 10 days) was determined as 110 pM. In addition, the “fold improvement in octanol solubility compared to FTC” value in series [6] (1-octanol) is reported as 90 fold. Also, the octanol solubility in [6] (1-octanol, saturated solution mixed 24 h) is on record as 87.56 ± 0.236 mg/mL. Further, in [6] (water), the “fold decrease in aqueous solubility compared to FTC” value is on record as 4000 fold. Besides, the aqueous solubility in series [6] (water, saturated solution mixed 24 h) is 0.0366 ± 0.0093 mg/mL (≈ 0.0426 mM).
